Test results from PubChem BioAssay.
Results filed as inconclusive are left out. Activity calls are given as the source filed them.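 The calls were made as follows, unless noted: active = RAM network inhibition above 8.4% in each of two replicates, 3 SD over the compound average; inconclusive = above 8.4% inhibition in only one replicate; inactive = 8.4% inhibition or less in each replicate.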

Experiments:
[1] = OD615 S. cerevisiae growth inhibition, permissive medium, pilot counter-assay, permissive growth control for S. cerevisiae lifespan shortening project (AID 705;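 active = growth inhibition above 25% in both replicates, a cutoff set 3 SD above the mean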); settings: OD615, 24 h, at 10 µM, hits give high values
How it was run: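 assay system = Saccharomyces cerevisiae strain carrying genetically modified DeaD replicative-lifespan system | technique = absorbance (optical density) at 615 nm | buffer or medium = permissive raffinose/galactose medium | timing = cells pre-grown 4 h, then 24 h compound exposure, 30 °C humidified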

[2] = Restrictive medium S. cerevisiae growth inhibition, OD615, pilot screen of yeast lifespan reduction project, restrictive growth control (AID 706;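 active = growth inhibition above a set limit, 3 SD over mean compound inhibition, in both replicates, cut at about 43% in these data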;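 also: modified DeaD lifespan yeast strain shifted to restrictive glucose medium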); settings: OD615, 48 h, at 10 µM, hits give high values
How it was run: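 System: modified S. cerevisiae. Buffer or medium: CSMM-D glucose medium. Incubation: 4 h pre-growth plus 48 h compound exposure, 30 °C. Detection: absorbance (optical density) measured at 615 nm.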

[3] = viability gain of MRP-1-high H69AR cells under doxorubicin, pilot screen, MRP-1 activator project, CellTiter-Glo, duplicate (AID 807;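 active = viability increase at or above a cutoff of the median across tested compounds plus 3 SD, cut at about 8.5% in these data, passing the limit was not always enough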;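 also: compound pretreatment 18-22 h then 72 h combined with doxorubicin; 0% = doxorubicin alone and 100% = vehicle without doxorubicin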); settings: H69AR viability with doxorubicin, CellTiter-Glo luminescence; at 10 µM; hits give high values
[4] = growth suppression of beta-catenin knockout HCT116, pilot screen, human colon tumor cells (AID 823;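 active = cell viability at or below a set limit in both duplicate runs, the limit being the all-compound median minus 4 SD, cut at about 23% in these data, passing the limit was not always enough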;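 also: 0% = wells killed by 20 µM Hyamine and 100% = untreated DMSO cell wells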); settings: CellTiter-Glo, 60 h, at 10 µM, hits give low values
[5] = growth suppression of PTEN-deleted HCT116, pilot screen, cell-based, HCT116 clonal line, CellTiter-Glo (AID 824;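 active = viability at or below 27.92% in each of two runs, the all-compound median minus 4 SD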;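 also: 0% = 20 µM Hyamine control and 100% = vehicle cell control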); settings: 60 h, at 10 µM, hits give low values
[6] = inhibitors of the yeast RAM network, pilot screen, dse1pr::URA3 reporter, 5-FOA selection (AID 869;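 active = inhibition over a set limit, the all-compound mean plus 3 SD, in both replicate runs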;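 also: 0% = DMSO wells with no growth and 100% = 10 µM 1-NA-PP1 with full growth; RAM network block rescues cells from 5-FOA so hits raise OD615 growth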); settings: S. cerevisiae dse1pr::URA3 5-FOA growth, OD615, 2 d; at 10 µM; hits give high values; strain carries analog-sensitive mutant Cbk1 kinase
[7] = RAM signaling pathway blockade in yeast – S. cerevisiae, Pdr1DBD-CYC8 efflux-inhibited sensitized strain, primary screen (AID 1298);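 also: 0% = DMSO untreated cells without growth and 100% = 10 µM 1-NA-PP1 full growth; higher means more yeast growth rescued from 5-FOA killing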; settings: S. cerevisiae cbk1-as DSE1-URA3 strain, 5-FOA growth OD615, 2 d; at 50 µM; hits give high values

CC(=O)N1CC2(C)CN(C(C)=O)CC(C)(C1)C2=O
inactive: growth inhibition [1] -5.64% | growth inhibition [2] 2.83% | viability increase [3] -0.26% | viability [4] 101% | viability [5] 102% | inhibition [6] 1.9% | RAM network inhibition [7] -0.41%

Cc1ccc(OCC(=O)O)c(-n2nc3ccccc3n2)c1
inactive: growth inhibition [1] -10.3% | growth inhibition [2] 0.43% | viability increase [3] 0.43% | viability [4] 89.9% | viability [5] 102% | inhibition [6] 2.7% | RAM network inhibition [7] 2.69%

O=C(Cn1nc(C(=O)O)c2ccccc2c1=O)NCC1CCCO1 (stereo unspecified)
inactive: growth inhibition [1] -4.73% | growth inhibition [2] -13.3% | viability increase [3] -0.44% | viability [4] 103% | viability [5] 102% | inhibition [6] 1.71% | RAM network inhibition [7] 6.89%

CC1CCN(S(=O)(=O)c2ccc3c(c2)oc(=O)n3CC(=O)N2c3ccccc3CC2C)CC1 (stereo unspecified)
inactive: growth inhibition [1] -4.77% | growth inhibition [2] -7.59% | viability increase [3] -4.28% | viability [4] 68.5% | viability [5] 52.9% | inhibition [6] 2.85% | RAM network inhibition [7] 7.34%

COc1ccc(OCc2nnc3n2N=C(c2ccc(OC)cc2)CS3)cc1
inactive: growth inhibition [1] 7.92% | viability increase [3] -2.84% | viability [4] 69.9% | viability [5] 66.4% | inhibition [6] 2.15% | RAM network inhibition [7] 7.82%
active: growth inhibition [2] 57.4%

CCCCNC(=O)CC1Nc2ccccc2NC1=O (stereo unspecified)
inactive: growth inhibition [1] 5.04% | growth inhibition [2] 4.59% | viability increase [3] -2.91% | viability [4] 113% | viability [5] 93% | inhibition [6] 0.83% | RAM network inhibition [7] 5.83%

CC(=O)OC(/C(O)=C(\C#N)c1nc2ccccc2[nH]1)c1ccccc1 (stereo unspecified)
inactive: growth inhibition [1] 0.55% | growth inhibition [2] 3.63% | viability increase [3] -0.98% | viability [4] 59.6% | viability [5] 54.3% | inhibition [6] 1.63% | RAM network inhibition [7] 3.42%

Cc1sc(NC(=O)c2cccs2)c(C(N)=O)c1C
inactive: growth inhibition [1] -6.89% | growth inhibition [2] 22.8% | viability increase [3] -6.53% | viability [4] 80.8% | viability [5] 88.4% | inhibition [6] 0.26% | RAM network inhibition [7] -1.19%

O=C(OCN1C(=O)c2ccccc2C1=O)c1cccs1
inactive: growth inhibition [1] -2.01% | growth inhibition [2] -11.2% | viability increase [3] -0.64% | viability [4] 94.7% | viability [5] 96.5% | inhibition [6] 1.2% | RAM network inhibition [7] 1.51%

CC(C)(Oc1ccc(Cl)cc1)C(=O)NCc1ccco1
inactive: growth inhibition [1] -1.12% | growth inhibition [2] -0.2% | viability increase [3] -4.22% | viability [4] 87.2% | viability [5] 80% | inhibition [6] 1.18% | RAM network inhibition [7] 5.92%

O=C(CNS(=O)(=O)c1cccc2nsnc12)NC1CCCCC1
inactive: growth inhibition [1] -8.49% | growth inhibition [2] -16.5% | viability increase [3] -1.47% | viability [4] 96.2% | viability [5] 92.3% | inhibition [6] 1.06% | RAM network inhibition [7] 1.3%

CCc1c(C)sc(NC(=O)c2cccs2)c1C(=O)OC(C)C
inactive: growth inhibition [1] -3.37% | growth inhibition [2] 5.3% | viability increase [3] 4.48% | viability [4] 77.5% | viability [5] 79.1% | inhibition [6] 1.9% | RAM network inhibition [7] 5.72%

COc1ccc(Cl)cc1N(CC(=O)Nc1ccc2c(c1)OCCO2)S(C)(=O)=O
inactive: growth inhibition [1] -2.33% | growth inhibition [2] 0.055% | viability increase [3] -2.78% | viability [4] 92.7% | viability [5] 89.4% | inhibition [6] 3.33% | RAM network inhibition [7] 2.8%

CCOCN(C(=O)Cn1c(CO)nc2ccccc21)c1c(C)cccc1CC
inactive: growth inhibition [1] -10.7% | growth inhibition [2] 0.69% | viability increase [3] -3.12% | viability [4] 89.4% | viability [5] 94.4% | inhibition [6] 2.68% | RAM network inhibition [7] 7.56%

CCOc1ccccc1Nc1nnc(Cc2ccccc2Cl)c(=O)[nH]1
inactive: growth inhibition [1] -24.5% | growth inhibition [2] -19.1% | viability increase [3] -2.83% | viability [4] 90.7% | viability [5] 94.6% | inhibition [6] 0.115% | RAM network inhibition [7] 5.74%

CC(=O)c1ccc(OCC(O)CN2CCN(c3ccccn3)CC2)cc1 (stereo unspecified)
inactive: growth inhibition [1] 2.13% | growth inhibition [2] 4.88% | viability increase [3] 0.37% | viability [4] 102% | viability [5] 103% | inhibition [6] 1.18% | RAM network inhibition [7] 2.51%

Cc1cnn(-c2ccc3nnc(-c4ccc(Br)cc4)n3n2)c1
inactive: growth inhibition [1] -5.48% | growth inhibition [2] -11.2% | viability increase [3] -4.96% | viability [4] 85.9% | viability [5] 84.1% | inhibition [6] 1.4% | RAM network inhibition [7] 3.52%

CSc1nnc(Cn2c(=O)sc3ccccc32)n1C
inactive: growth inhibition [1] -4.88% | growth inhibition [2] -13% | viability increase [3] -1.82% | viability [4] 109% | viability [5] 99.4% | inhibition [6] 1.94% | RAM network inhibition [7] 6.98%
